Data as given in ChEMBL document CHEMBL3588823, “Design, synthesis and biological evaluation of novel 5-oxo-2-thioxoimidazolidine derivatives as potent androgen receptor antagonists” (Eur J Med Chem, 2015).

Tests used:
LNCaP = test: Antiproliferative activity against human LNCAP cells after 3 days; format: functional, cell-based; details: Homo sapiens, LNCaP, 72 h; read-out: IC50
In short: (§1)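 LNCaP cells seeded at 10,000 per well in RPMI 1640 with 10% charcoal-stripped serum and 1% AAS, then held 3 days at 37 °C. Medium was then replaced with serial compound dilutions, either without DHT (agonism mode) or with DHT (antagonism mode).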

Androgen receptor [1] = biological target: T1, Androgen receptor (Homo sapiens, UniProt P10275); test: Antagonist activity at androgen receptor (unknown origin)
T1 sequence (P10275 whole entry): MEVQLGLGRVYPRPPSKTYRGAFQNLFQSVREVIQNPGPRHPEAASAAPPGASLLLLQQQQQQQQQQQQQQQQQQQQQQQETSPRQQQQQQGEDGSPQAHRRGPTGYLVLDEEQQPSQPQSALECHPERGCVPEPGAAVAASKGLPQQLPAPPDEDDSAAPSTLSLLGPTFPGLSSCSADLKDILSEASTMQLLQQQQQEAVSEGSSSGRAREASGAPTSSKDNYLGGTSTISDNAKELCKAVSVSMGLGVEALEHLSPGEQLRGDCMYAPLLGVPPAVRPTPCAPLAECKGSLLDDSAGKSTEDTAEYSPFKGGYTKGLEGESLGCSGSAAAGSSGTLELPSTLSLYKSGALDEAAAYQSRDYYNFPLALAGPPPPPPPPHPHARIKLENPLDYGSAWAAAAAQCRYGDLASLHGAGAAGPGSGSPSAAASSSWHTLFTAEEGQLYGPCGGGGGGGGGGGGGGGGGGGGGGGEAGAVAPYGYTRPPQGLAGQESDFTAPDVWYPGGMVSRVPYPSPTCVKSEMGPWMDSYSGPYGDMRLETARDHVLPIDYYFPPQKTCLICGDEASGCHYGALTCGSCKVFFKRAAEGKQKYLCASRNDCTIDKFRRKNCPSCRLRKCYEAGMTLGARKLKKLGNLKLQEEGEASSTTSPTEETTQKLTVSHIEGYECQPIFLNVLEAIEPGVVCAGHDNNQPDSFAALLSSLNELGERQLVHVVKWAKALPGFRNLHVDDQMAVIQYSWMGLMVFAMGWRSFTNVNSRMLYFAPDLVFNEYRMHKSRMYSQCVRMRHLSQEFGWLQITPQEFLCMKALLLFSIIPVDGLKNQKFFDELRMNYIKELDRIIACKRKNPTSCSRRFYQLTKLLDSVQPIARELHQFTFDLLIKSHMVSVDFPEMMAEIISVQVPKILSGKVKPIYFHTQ

Androgen receptor [2] = biological target: T1, Androgen receptor; test: Partial agonist activity at androgen receptor (unknown origin); in short: as §1
[3] = Clearance in rat at 5 mg/kg, po; format: ADME, organism-based; details: in vivo
In short: (§2)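 Rats (n = 3) were given a single 5 mg/kg oral dose in 0.5% HPMC. Blood was taken into EDTA tubes at 15 and 30 min and 1, 2, 4, 8 and 24 h. Plasma was obtained by centrifugation and proteins were precipitated with acetonitrile. Bioavailability was calculated against a 1 mg/kg iv dose.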

Rattus norvegicus [4] = test: Volume of distribution in rat at 5 mg/kg, po; format: ADME, organism-based; details: in vivo; in short: as §2
[5] = MRT (INF) in rat at 5 mg/kg, po; format: ADME, organism-based; details: in vivo; in short: as §2
[6] = MRT (last) in rat at 5 mg/kg, po; format: ADME, organism-based; details: in vivo; in short: as §2
[7] = Tmax in rat at 1 mg/kg, iv; format: ADME, organism-based; details: in vivo
In short: (§3)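 Rats (n = 3) were given a single 1 mg/kg iv dose in 20% hydroxypropyl-β-cyclodextrin. Blood was taken into EDTA tubes at 5, 15 and 30 min and 1, 2, 4, 8 and 24 h. Plasma was obtained by centrifugation and proteins were precipitated with acetonitrile before analysis.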

[8] = (§4) Half life in rat at 5 mg/kg, po; format: ADME, organism-based; details: in vivo; in short: as §2
[9] = AUC (0 to infinity) in rat at 1 mg/kg, iv; format: ADME, organism-based; design: dose 1 mg/kg, route intravenous, time infinity; details: in vivo
In short: (§5)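 Rats (n = 3) given a single 1 mg/kg iv dose in 20% HP-b-CD. Blood was drawn into EDTA tubes at 5, 15 and 30 min and at 1, 2, 4, 8 and 24 h. Plasma was separated by centrifugation, mixed with acetonitrile:H2O (1:1 v/v) and protein-precipitated with acetonitrile.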

[10] = (§6) Tmax in rat at 5 mg/kg, po; format: ADME, organism-based; details: in vivo; in short: as §2
[11] = (§7) Half life in rat at 1 mg/kg, iv; format: ADME, organism-based; details: in vivo; in short: as §3
[12] = AUC (0 to time) in rat at 5 mg/kg, po; format: ADME, organism-based; details: in vivo
In short: (§8)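 Rats (n = 3) received a single 5 mg/kg oral dose in 0.5% HPMC. EDTA blood samples were taken at 15 and 30 min and at 1, 2, 4, 8 and 24 h. Plasma was obtained by centrifugation, mixed with acetonitrile:H2O (1:1 v/v) and precipitated with acetonitrile.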

[13] = AUC (0 to time) in rat at 1 mg/kg, iv; format: ADME, organism-based; details: in vivo; in short: as §5
[14] = (§9) Cmax in rat at 5 mg/kg, po; format: ADME, organism-based; design: dose 5 mg/kg, route oral; details: in vivo; in short: as §2
[15] = (§10) AUC (0 to infinity) in rat at 5 mg/kg, po; format: ADME, organism-based; design: dose 5 mg/kg, route oral, time infinity; details: in vivo; in short: as §8
Rattus norvegicus [16] = test: (§11) Clearance in rat at 1 mg/kg, iv; format: ADME, organism-based; details: in vivo; in short: as §3
[17] = (§12) Cmax in rat at 1 mg/kg, iv; format: ADME, organism-based; design: dose 1 mg/kg, route intravenous; details: in vivo; in short: as §3
Rattus norvegicus [18] = test: Volume of distribution at steady state in rat at 1 mg/kg, iv; format: ADME, organism-based; details: in vivo; in short: as §3
Rattus norvegicus [19] = test: Volume of distribution at steady state in rat at 5 mg/kg, po; format: ADME, organism-based; details: in vivo; in short: as §2
[20] = Oral bioavailability in rat at 5 mg/kg; format: ADME, organism-based; details: in vivo; in short: as §2
Rattus norvegicus [21] = test: MRT (INF) in rat at 1 mg/kg, iv; format: ADME, organism-based; details: in vivo; in short: as §3
[22] = MRT (last) in rat at 1 mg/kg, iv; format: ADME, organism-based; details: in vivo; in short: as §3
[23] = Volume of distribution in rat at 1 mg/kg, iv; format: ADME, organism-based; details: in vivo; in short: as §3
Rattus norvegicus [24] = test: as §4; format: ADME, organism-based; details: in vivo; in short: as §2
Rattus norvegicus [25] = test: as §6; format: ADME, organism-based; details: in vivo; in short: as §2
Rattus norvegicus [26] = test: as §7; format: ADME, organism-based; details: in vivo; in short: as §3
Rattus norvegicus [27] = test: as §9; format: ADME, organism-based; design: dose 5 mg/kg, route oral; details: in vivo; in short: as §2
Rattus norvegicus [28] = test: as §10; format: ADME, organism-based; design: dose 5 mg/kg, route oral, time infinity; details: in vivo; in short: as §8
[29] = as §11; format: ADME, organism-based; details: in vivo; in short: as §3
Rattus norvegicus [30] = test: as §12; format: ADME, organism-based; design: dose 1 mg/kg, route intravenous; details: in vivo; in short: as §3

Question: For `CNC(=O)c1ccc(N2C(=S)N(c3ccc(C#N)c(C(F)(F)F)c3)C(=O)C2(C)C)cc1F` [ENZALUTAMIDE], which IC50 (LNCaP) is on record?
Answer: 127 nM

Question: For `CNC(=O)c1ccc(N2C(=S)N(c3ccc(C#N)c(C(F)(F)F)c3)C(=O)[C@@]2(C)COC)cc1F`, which IC50 (LNCaP) is on record?
Answer: 185 nM

Question: What about the Ki (Androgen receptor [1]) of the same compound?
Answer: 40.6 nM

Question: Which results are given for `CNC(=O)c1ccc(N2C(=S)N(c3ccc(C#N)c(C(F)(F)F)c3)C(=O)C2(COC)COC)cc1F`?
Answer: IC50 (LNCaP): 3370 nM; Ki (Androgen receptor [1]): 585 nM

Question: With `CNC(=O)c1ccc(N2C(=S)N(c3ccc(C#N)c(C(F)(F)F)c3)C(=O)[C@@H]2C)cc1F` as the compound, how does the Ki (Androgen receptor [2]) read?
Answer: 95.3 nM

Question: And the IC50 (LNCaP)?
Answer: 398 nM

Question: For `CNC(=O)c1ccc(N2C(=S)N(c3ccc(C#N)c(C(F)(F)F)c3)C(=O)C23CCOCC3)cc1F`, which IC50 (LNCaP) is on record?
Answer: 540 nM

Question: And the Ki (Androgen receptor [1])?
Answer: 126 nM

Question: What does the source list for `CNC(=O)c1ccc(N2C(=S)N(c3ccc(C#N)c(C(F)(F)F)c3)C(=O)[C@H]2C)cc1F`?
Answer: Ki (Androgen receptor [2]): 482 nM; IC50 (LNCaP): 1510 nM

Question: With `CNC(=O)c1ccc(NC(=S)Nc2ccc(C#N)c(C(F)(F)F)c2)cc1F` as the compound, how does the IC50 (LNCaP) read?
Answer: > 10000 nM

Question: With `CNC(=O)c1ccc(N2CCC(=O)N(c3ccc(C#N)c(C(F)(F)F)c3)C2=S)cc1F` as the compound, how does the IC50 (LNCaP) read?
Answer: 3010 nM

Question: And the Ki (Androgen receptor [1])?
Answer: 576 nM

Question: What does the source list for `COC(=O)c1ccc(N2C(=S)N(c3ccc(C#N)c(C(F)(F)F)c3)C(=O)[C@]23CCOC3)cc1F`?
Answer: CL/F [3]: 147 mL/min/kg; Vd (Rattus norvegicus [4]): 53 L/kg; MRT inf [5]: 5 h; MRT last [6]: 4.6 h; Tmax [7]: 4.98 min; half-life [8]: 4.3 h; AUC(0-inf) [9]: 712 ng·h/mL; Tmax [10]: 1.67 h; half-life [11]: 17.1 h; IC50 (LNCaP): 59 nM; AUC [12]: 570 ng·h/mL; AUC [13]: 599 ng·h/mL; Cmax [14]: 104 ng/mL; AUC(0-inf) [15]: 576 ng·h/mL; CL (Rattus norvegicus [16]): 28.3 mL/min/kg; Cmax [17]: 518 ng/mL; Ki (Androgen receptor [1]): 11.9 nM; Vdss (Rattus norvegicus [18]): 1.6 L/kg; Vdss (Rattus norvegicus [19]): 2 L/kg; bioavailability [20]: 19%; MRT (Rattus norvegicus [21]): 12.8 h; MRT last [22]: 4.3 h; Vd [23]: 46 L/kg

Question: With `CNC(=O)c1ccc(N2C(=S)N(c3ccc(C#N)c(C(F)(F)F)c3)C(=O)[C@]23CCOC3)cc1F` as the compound, how does the MRT inf [5] read?
Answer: 7.2 h

Question: What about the MRT last [6] of the same compound?
Answer: 6.9 h

Question: What about the Tmax [7] of the same compound?
Answer: 4.98 min

Question: What about the t1/2 (Rattus norvegicus [24]) of the same compound?
Answer: 5.2 h

Question: And the AUC(0-inf) [9]?
Answer: 2620 ng·h/mL

Question: What about the Tmax (Rattus norvegicus [25]) of the same compound?
Answer: 2 h

Question: What about the t1/2 (Rattus norvegicus [26]) of the same compound?
Answer: 4.1 h

Question: What about the IC50 (LNCaP) of the same compound?
Answer: 79.2 nM

Question: And the AUC [12]?
Answer: 13000 ng·h/mL

Question: What about the AUC [13] of the same compound?
Answer: 2570 ng·h/mL

Question: What about the Cmax (Rattus norvegicus [27]) of the same compound?
Answer: 1062 ng/mL

Question: What about the AUC (Rattus norvegicus [28]) of the same compound?
Answer: 13105 ng·h/mL

Question: What about the clearance [29] of the same compound?
Answer: 6.67 mL/min/kg

Question: And the Cmax (Rattus norvegicus [30])?
Answer: 531 ng/mL

Question: And the Ki (Androgen receptor [1])?
Answer: 18.4 nM

Question: And the bioavailability [20]?
Answer: 100%

Question: What about the MRT (Rattus norvegicus [21]) of the same compound?
Answer: 5.3 h

Question: What about the MRT last [22] of the same compound?
Answer: 4.8 h

Question: And the Vd [23]?
Answer: 2.3 L/kg

Question: With `CNC(=O)c1ccc(N2C(=S)N(c3cnc(C#N)c(C(F)(F)F)c3)C(=O)C23CCC3)cc1F` [APALUTAMIDE] as the compound, how does the IC50 (LNCaP) read?
Answer: 174 nM

Question: With `CNC(=O)c1ccc(N2C(=S)N(c3ccc(C#N)c(C(F)(F)F)c3)C(=O)[C@@]23CCOC3)cc1F` as the compound, how does the IC50 (LNCaP) read?
Answer: 2000 nM

Question: What about the Ki (Androgen receptor [1]) of the same compound?
Answer: 215 nM

Question: Which IC50 (LNCaP) does the source give for `CNC(=O)c1ccc(N2C(=S)N(c3ccc(C#N)c(C(F)(F)F)c3)C(=O)C2(C)COC)cc1F` (racemic) here?
Answer: 344 nM

Question: And the Ki (Androgen receptor [1])?
Answer: 68 nM
